Source: ChEMBL document CHEMBL1135528, “Monocyclic human tachykinin NK-2 receptor antagonists as evolution of a potent bicyclic antagonist: QSAR and site-directed mutagenesis studies” (J Med Chem, 2002)
Where a chain is given by its changes, count along the chain named. Activity calls are given as the source filed them. The calls are words filed in the database; no cut-off is given here. Where a SMILES comes first, the peptide text is derived from it. Bridges are numbered along the chain shown (N, C = ends). [ ]: non-standard residue; d: D form. The star is where a group is joined. NH(β-GlcNAc) = CC(=O)N[C@@H]1[C@@H](O)[C@H](O)[C@@H](CO)O[C@H]1N*; Dap = NC[C@H](N)C(=O)O

Legend:
[1] = test system: T1, Substance-K receptor (Homo sapiens), P21452 [C167A]; assay: Binding affinity against C167A human neurokinin-2 receptor (hNK-2R) using [3H]nepadutant as a radioligand; UB is Undetectable Binding
T1 sequence (whole entry): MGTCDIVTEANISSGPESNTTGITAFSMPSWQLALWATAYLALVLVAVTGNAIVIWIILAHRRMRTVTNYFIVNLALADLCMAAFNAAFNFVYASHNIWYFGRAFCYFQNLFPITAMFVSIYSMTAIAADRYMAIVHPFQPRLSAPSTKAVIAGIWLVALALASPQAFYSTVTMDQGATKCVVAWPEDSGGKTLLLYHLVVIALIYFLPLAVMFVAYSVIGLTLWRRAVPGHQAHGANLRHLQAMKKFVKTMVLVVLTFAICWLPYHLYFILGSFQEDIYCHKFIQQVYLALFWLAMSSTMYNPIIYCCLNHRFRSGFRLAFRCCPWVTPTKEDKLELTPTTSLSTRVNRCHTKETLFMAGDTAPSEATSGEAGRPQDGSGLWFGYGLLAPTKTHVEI
Procedure, shortened: (§1)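 Membranes from cells stably transfected with wild-type or mutant hNK-2R, incubated with [3H]nepadutant for 60 min at 20 °C in 50 mM Tris-HCl pH 7.4 containing peptidase inhibitors, 150 mM NaCl, 5 mM MnCl2 and 1 g/L BSA. Competitors ranged 0.3 pM–10 μM. Nonspecific binding was defined with 1 mM unlabeled ligand. Bound label was collected by filtration and counted. Means from ≥3 duplicate experiments.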

[2] = test system: T2, Substance-K receptor (Homo sapiens), P21452 [W263A]; assay: Binding affinity against W263A human neurokinin-2 receptor (hNK-2R) using [3H]nepadutant as a radioligand; UB is Undetectable Binding; procedure, shortened: as §1
T2 sequence (whole entry): T1 sequence (whole entry) with A167C, W263A

[3] = test system: Substance-K receptor (Homo sapiens), P21452 [Y269A]; assay: Binding affinity against Y269A human neurokinin-2 receptor (hNK-2R) using [3H]nepadutant as a radioligand; procedure, shortened: as §1
Chain of Substance-K receptor (Homo sapiens), P21452 [Y269A] (P21452 whole entry Y269A): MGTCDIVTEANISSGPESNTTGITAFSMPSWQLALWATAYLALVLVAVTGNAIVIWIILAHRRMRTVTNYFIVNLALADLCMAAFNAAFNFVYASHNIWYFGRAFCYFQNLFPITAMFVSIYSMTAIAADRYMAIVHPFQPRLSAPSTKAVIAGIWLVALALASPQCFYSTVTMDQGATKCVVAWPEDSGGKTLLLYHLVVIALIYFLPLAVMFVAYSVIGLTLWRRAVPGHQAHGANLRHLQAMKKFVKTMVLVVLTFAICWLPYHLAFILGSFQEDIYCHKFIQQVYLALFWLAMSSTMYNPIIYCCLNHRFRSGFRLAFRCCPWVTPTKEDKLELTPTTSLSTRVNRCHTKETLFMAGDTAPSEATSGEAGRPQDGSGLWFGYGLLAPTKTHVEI

[4] = test system: T3, Substance-K receptor (Homo sapiens), P21452 [Y266F]; assay: Binding affinity against Y266F human neurokinin-2 receptor (hNK-2R) using [3H]nepadutant as a radioligand; UB is Undetectable Binding; procedure, shortened: as §1
T3 sequence (whole entry): T1 sequence (whole entry) with A167C, Y266F

[5] = target: T4, Substance-K receptor (Homo sapiens) (UniProt P21452); assay: Binding affinity against wild type human Wild-type tachykinin receptor 2 (hNK-2R) using [3H]nepadutant as a radioligand; procedure, shortened: as §1
T4 sequence (whole entry): T1 sequence (whole entry) with A167C

[6] = test system: Substance-K receptor (Homo sapiens), P21452 [Y269F]; assay: Binding affinity against Y269F human neurokinin-2 receptor (hNK-2R) using [3H]nepadutant as a radioligand; procedure, shortened: as §1
Chain of Substance-K receptor (Homo sapiens), P21452 [Y269F] (P21452 whole entry Y269F): as the sequence (P21452 whole entry Y269A) above, with A269F counted along it

[7] = test system: Substance-K receptor (Homo sapiens), P21452 [Y289F]; assay: Binding affinity against Y289F human neurokinin-2 receptor (hNK-2R) using [3H]nepadutant as a radioligand; procedure, shortened: as §1
Chain of Substance-K receptor (Homo sapiens), P21452 [Y289F] (P21452 whole entry Y289F): as the sequence (P21452 whole entry Y269A) above, with A269Y, Y289F counted along it

[8] = test system: Substance-K receptor (Homo sapiens), P21452 [S164A]; assay: Binding affinity against S164A human neurokinin-2 receptor (hNK-2R) using [3H]nepadutant as a radioligand; procedure, shortened: as §1
Chain of Substance-K receptor (Homo sapiens), P21452 [S164A] (P21452 whole entry S164A): as the sequence (P21452 whole entry Y269A) above, with S164A, A269Y counted along it

[9] = test system: T1, Substance-K receptor (Homo sapiens), P21452 [C167A]; assay: Binding affinity against C167A human neurokinin-2 receptor (hNK-2R) using [3H]SR-48,968 as a radioligand
Procedure, shortened: (§2)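 Radioligand [3H]SR48968 was incubated for 30 min at 20 °C with membranes from stably transfected wild-type or mutant hNK-2R cells, in Tris-HCl 50 mM pH 7.4 buffer with protease inhibitors, NaCl, MnCl2 and BSA. Test ligands ranged 0.3 pM–10 μM, with nonspecific binding in 1 mM unlabeled ligand. Filtration through PEI-soaked filters was followed by scintillation counting. pKi was derived by curve fitting, duplicate determinations.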

[10] = test system: Substance-K receptor (Homo sapiens), P21452 [Q109A]; assay: Binding affinity against Q109A human neurokinin-2 receptor (hNK-2R) using [3H]nepadutant as a radioligand; procedure, shortened: as §1
Chain of Substance-K receptor (Homo sapiens), P21452 [Q109A] (P21452 whole entry Q109A): as the sequence (P21452 whole entry Y269A) above, with Q109A, A269Y counted along it

[11] = test system: Substance-K receptor (Homo sapiens), P21452 [Q166A]; assay: Binding affinity against Q166A human neurokinin-2 receptor (hNK-2R) using [3H]nepadutant as a radioligand; procedure, shortened: as §1
Chain of Substance-K receptor (Homo sapiens), P21452 [Q166A] (P21452 whole entry Q166A): as the sequence (P21452 whole entry Y269A) above, with Q166A, A269Y counted along it

[12] = test system: Substance-K receptor (Homo sapiens), P21452 [H198A]; assay: Binding affinity against H198A human neurokinin-2 receptor (hNK-2R) using [3H]nepadutant as a radioligand; procedure, shortened: as §1
Chain of Substance-K receptor (Homo sapiens), P21452 [H198A] (P21452 whole entry H198A): as the sequence (P21452 whole entry Y269A) above, with H198A, A269Y counted along it

[13] = test system: Substance-K receptor (Homo sapiens), P21452 [T171A]; assay: Binding affinity against T171A human neurokinin-2 receptor (hNK-2R) using [3H]nepadutant as a radioligand; UB is undetectable binding; procedure, shortened: as §1
Chain of Substance-K receptor (Homo sapiens), P21452 [T171A] (P21452 whole entry T171A): as the sequence (P21452 whole entry Y269A) above, with T171A, A269Y counted along it

[14] = test system: T2, Substance-K receptor (Homo sapiens), P21452 [W263A]; assay: Binding affinity against W263A human neurokinin-2 receptor (hNK-2R) using [3H]SR-48,968 as a radioligand; procedure, shortened: as §2

UB [1]: inactive
UB [2]: inactive
KD/Ki [3]: 19 nM
UB [4]: inactive
KD/Ki [5]: 4 nM
KD/Ki [6]: 1.7 nM
KD/Ki [7]: 2.9 nM
KD/Ki [8]: 2.6 nM
KD/Ki [9]: > 10000 nM
KD/Ki [10]: 0.85 nM
KD/Ki [11]: 3.5 nM
KD/Ki [12]: 11.5 nM
UB [13]: inactive
KD/Ki [14]: 502 nM
Compound: CC(=O)N[C@@H]1[C@@H](O)[C@H](O)[C@@H](CO)O[C@H]1NC(=O)C[C@@H]1NC(=O)[C@H](CC(C)C)NC(=O)[C@@H]2CNC(=O)C[C@H](NC1=O)C(=O)N[C@@H](Cc1c[nH]c3ccccc13)C(=O)N[C@@H](Cc1ccccc1)C(=O)N2 (cyclo(D(NH(β-GlcNAc))DWF[Dap]L); lactam 2-5)
